Data: ChEMBL document CHEMBL1131201, “N-(benzyloxycarbonyl)glycine esters and amides as new anticonvulsants” (J Med Chem, 1998)

Tests used:
[1] = Lipophilicity value was evaluated; format: physicochemical; conditions: RP-HPLC
Outline: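 Lipophilicity by RP-HPLC on a C18 column at 1.0 mL/min. Mobile phases were 10-50% […] with 50-90% 0.01 M phosphate buffer pH 7.4. Triplicate runs per eluent. log k_o extrapolated from at least four eluent compositions. ClogP also calculated.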

Mus musculus [2] = experiment: Compound was tested for anticonvulsant activity in maximal electroshock seizure(MES) test after 30 min upon intraperitoneal administration to mice at a dose of 114 mg/kg; Animals protected / Animals tested = 3/10; format: functional
Outline: (§1)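 Male OF1 mice (15-25 g), free access to water only during testing. Compound given ip and maximal electroshock applied at 30 min or 3 h. Typically 8-10 mice per compound, dose and time point. Screening at initial 0.4 mmol/kg, scored as protected/tested.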

Mus musculus [3] = experiment: Compound was tested for anticonvulsant activity in maximal electroshock seizure(MES) test after 3 hours upon intraperitoneal administration to mice at a dose of 114 mg/kg; Animals protected / Animals tested = 4/8; format: functional; outline: as §1
Mus musculus [4] = experiment: Compound was tested for anticonvulsant activity in maximal electroshock seizure(MES) test after 3 hours upon intraperitoneal administration to mice; format: functional; conditions: ip; outline: as §1
Mus musculus [5] = experiment: Compound was tested for anticonvulsant activity in maximal electroshock seizure(MES) test after 30 min upon intraperitoneal administration to mice; format: functional; conditions: ip, 0.5 h; outline: as §1
Mus musculus [6] = experiment: The average latency on the onset of the seizures compared to the controls after 30 min in the strychnine test in mice at a dose of 209 mg/kg; format: functional
Outline: (§2)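 Male NMRI mice (18-25 g). Compound in DMSO given ip at 2 mL/kg. Strychnine chlorhydrate in saline (1.2 mg/mL, 1 mL/kg) given sc 30 min or 3 h later, with 30 min observation. Seizure onset latency expressed as % of the mean control latency (mean ± SD, n = 8-10).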

Mus musculus [7] = experiment: Percent of the tonic seizures after 3h in the 3-mercaptopropionic acid test in mice at a dose of 418mg/kg, ip; format: functional
Outline: (§3)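 Male NMRI mice (18-25 g). Compound in DMSO given ip at 2 mL/kg. 3-Mercaptopropionic acid 40 mg/kg ip in saline given 30 min or 3 h later. Tonic seizures recorded and expressed as % of animals.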

Mus musculus [8] = experiment: The average latency on the onset of the seizures compared to the controls after 3 hr in the strychnine test in mice at a dose of 209 mg/kg; format: functional; outline: as §2
Mus musculus [9] = experiment: Percent of the tonic seizures after 3h in the 3-mercaptopropionic acid test in mice at a dose of 209 mg/kg, ip; format: functional; conditions: route intraperitoneal; outline: as §3
Mus musculus [10] = experiment: Percent of the tonic seizures after 30 min in the 3-mercaptopropionic acid test in mice at a dose of 418 mg/kg, ip; format: functional; conditions: route intraperitoneal; outline: as §3
Mus musculus [11] = experiment: Percent of the tonic seizures after 30 min in the 3-mercaptopropionic acid test in mice at a dose of 209 mg/kg, ip; format: functional; conditions: route intraperitoneal; outline: as §3
Mus musculus [12] = experiment: Compound was tested for anticonvulsant activity in maximal electroshock seizure(MES) test after 30 min upon intraperitoneal administration to mice at a dose of 84 mg/kg; Animals protected / Animals tested = 2/8; format: functional; outline: as §1
Mus musculus [13] = experiment: The average latency on the onset of the seizures compared to the controls after 30 min in the strychnine test in mice at a dose of 220 mg/kg; format: functional; outline: as §2
Mus musculus [14] = experiment: The average latency on the onset of the seizures compared to the controls after 3h in the strychnine test in mice at a dose of 220 mg/kg; format: functional; outline: as §2
Mus musculus [15] = experiment: Compound was tested for anticonvulsant activity in maximal electroshock seizure(MES) test after 3 hours upon intraperitoneal administration to mice at a dose of 750 mg/kg; format: functional; conditions: ip; outline: as §1
Mus musculus [16] = experiment: Compound was tested for anticonvulsant activity in maximal electroshock seizure(MES) test after 30 min upon intraperitoneal administration to mice at a dose of 89 mg/kg; Animals protected / Animals tested = 2/8; format: functional; outline: as §1
Mus musculus [17] = experiment: Compound was tested for anticonvulsant activity in maximal electroshock seizure(MES) test after 3 hours upon intraperitoneal administration to mice at a dose of 106 mg/kg; Animals protected / Animals tested = 4/8; format: functional; outline: as §1
Mus musculus [18] = experiment: Compound was tested for anticonvulsant activity in maximal electroshock seizure(MES) test after 3 hours upon intraperitoneal administration to mice at a dose of 116 mg/kg; Animals protected / Animals tested = 3/8; format: functional; outline: as §1
Mus musculus [19] = experiment: Ratio of the animals protected to animals tested after 30 min. in the MES test after intraperitoneal administration to mice at a dose of 150 mg/kg; Animals protected / Animals tested = 2/10; format: functional; outline: as §1
Mus musculus [20] = experiment: Ratio of the animals protected to animals tested after 3h in the MES test after intraperitoneal administration to mice at a dose of 150 mg/kg; Animals protected / Animals tested = 3/8; format: functional; outline: as §1
Mus musculus [21] = experiment: Compound was tested for anticonvulsant activity in maximal electroshock seizure(MES) test after 30 min upon intraperitoneal administration to mice at a dose of 120 mg/kg; Animals protected / Animals tested = 4/10; format: functional; outline: as §1
Mus musculus [22] = experiment: Compound was tested for anticonvulsant activity in maximal electroshock seizure(MES) test after 3 hours upon intraperitoneal administration to mice at a dose of 120 mg/kg; Animals protected / Animals tested = 6/9; format: functional; outline: as §1
Mus musculus [23] = experiment: Ratio of the animals protected to animals tested after 30 min. in the MES test after intraperitoneal administration to mice at a dose of 150 mg/kg; Animals protected / Animals tested = 1/8; format: functional; outline: as §1
Mus musculus [24] = experiment: Ratio of the animals protected to animals tested after 3h in the MES test after intraperitoneal administration to mice at a dose of 150 mg/kg; Animals protected / Animals tested = 5/10; format: functional; outline: as §1
Mus musculus [25] = experiment: Compound was tested for anticonvulsant activity in maximal electroshock seizure(MES) test after 30 min upon intraperitoneal administration to mice at a dose of 120 mg/kg; Animals protected / Animals tested = 0/8; format: functional; outline: as §1
Mus musculus [26] = experiment: Compound was tested for anticonvulsant activity in maximal electroshock seizure(MES) test after 30 min upon intraperitoneal administration to mice at a dose of 89 mg/kg; Animals protected / Animals tested = 3/8; format: functional; outline: as §1
Mus musculus [27] = experiment: Compound was tested for anticonvulsant activity in maximal electroshock seizure(MES) test after 3 hours upon intraperitoneal administration to mice at a dose of 89 mg/kg; Animals protected / Animals tested = 4/10; format: functional; outline: as §1
Mus musculus [28] = experiment: Compound was tested for anticonvulsant activity in maximal electroshock seizure(MES) test after 30 min upon intraperitoneal administration to mice at a dose of 120 mg/kg; Animals protected / Animals tested = 1/8; format: functional; outline: as §1
Mus musculus [29] = experiment: The average latency on the onset of the seizures compared to the controls after 3h in the strychnine test at a dose of 207 mg/kg; format: functional; outline: as §2
Mus musculus [30] = experiment: Compound was tested for anticonvulsant activity in maximal electroshock seizure(MES) test after 30 min upon intraperitoneal administration to mice at a dose of 166 mg/kg; Animals protected / Animals tested = 3/9; format: functional; outline: as §1
Mus musculus [31] = experiment: The average latency on the onset of the seizures compared to the controls after 30 min in the strychnine test at a dose of 207 mg/kg; format: functional; outline: as §2
Mus musculus [32] = experiment: Compound was tested for anticonvulsant activity in maximal electroshock seizure(MES) test after 3 hours upon intraperitoneal administration to mice at a dose of 166 mg/kg; Animals protected / Animals tested = 6/9; format: functional; outline: as §1
Mus musculus [33] = experiment: Percent of the tonic seizures after 3h in the 3-mercaptopropionic acid test at a dose of 207 mg/kg; format: functional; outline: as §3
Mus musculus [34] = experiment: Percent of the tonic seizures after 30 min in the 3-mercaptopropionic acid test at a dose of 207 mg/kg; format: functional; outline: as §3
Mus musculus [35] = experiment: Compound was tested for anticonvulsant activity in maximal electroshock seizure(MES) test after 30 min upon intraperitoneal administration to mice at a dose of 58 mg/kg; Animals protected / Animals tested = 2/10; format: functional; outline: as §1
Mus musculus [36] = experiment: Compound was tested for anticonvulsant activity in maximal electroshock seizure(MES) test after 3 hr upon intraperitoneal administration to mice; format: functional; conditions: ip; outline: as §1
Mus musculus [37] = experiment: Compound was tested for anticonvulsant activity in maximal electroshock seizure(MES) test after 30 min upon intraperitoneal administration to mice at a dose of 750 mg/kg; format: functional; conditions: ip, 0.5 h; outline: as §1

O=C(CNC(=O)OCc1ccccc1)Nc1ccccc1
Log Ko [1]: 3.49 | Protected/tested (Mus musculus [2]): 3 | Protected/tested (Mus musculus [3]): 4

CC(C)NC(=O)CNC(=O)OCc1ccccc1
Log Ko [1]: 2.65 | ED50 (Mus musculus [4]): 9.5 mg/kg | ED50 (Mus musculus [5]): 14 mg/kg

O=C(O)CNC(=O)OCc1ccccc1
Average latency (Mus musculus [6]): 150% | ED50 (Mus musculus [4]): 56.5 mg/kg | Tonic seizures (Mus musculus [7]): 27% | Average latency (Mus musculus [8]): 142% | Tonic seizures (Mus musculus [9]): 45% | Tonic seizures (Mus musculus [10]): 33% | Tonic seizures (Mus musculus [11]): 55% | Protected/tested (Mus musculus [12]): 2

COC(=O)CNC(=O)OCc1ccccc1
Log Ko [1]: 2.64 | Average latency (Mus musculus [13]): 154% | Average latency (Mus musculus [14]): 139% | ED50 (Mus musculus [15]): 16.5 mg/kg | Protected/tested (Mus musculus [16]): 2

CC(C)(C)NC(=O)CNC(=O)OCc1ccccc1
Log Ko [1]: 3.25 | Protected/tested (Mus musculus [17]): 4 | ED50 (Mus musculus [5]): 39.4 mg/kg

O=C(CNC(=O)OCc1ccccc1)NC1CCCCC1
Log Ko [1]: 3.7 | Protected/tested (Mus musculus [18]): 3 | ED50 (Mus musculus [5]): 33.4 mg/kg

CCCCCCCCCCNC(=O)CNC(=O)OCc1ccccc1
Log Ko [1]: > 5 | Protected/tested (Mus musculus [19]): 2 | Protected/tested (Mus musculus [20]): 3

O=C(CNC(=O)OCc1ccccc1)OCc1ccccc1
Log Ko [1]: 4.35 | Protected/tested (Mus musculus [21]): 4 | Protected/tested (Mus musculus [22]): 6

CCCCCCCCCCOC(=O)CNC(=O)OCc1ccccc1
Log Ko [1]: > 5 | Protected/tested (Mus musculus [23]): 1 | Protected/tested (Mus musculus [24]): 5

Cc1ccc(NC(=O)CNC(=O)OCc2ccccc2)cc1
Log Ko [1]: 3.99 | ED50 (Mus musculus [4]): 27.4 mg/kg | Protected/tested (Mus musculus [25]): 0

COC(=O)CNC(=O)CCc1ccccc1
Log Ko [1]: 2.37 | Protected/tested (Mus musculus [26]): 3 | Protected/tested (Mus musculus [27]): 4

Cc1ccccc1NC(=O)CNC(=O)OCc1ccccc1
Log Ko [1]: 3.49 | ED50 (Mus musculus [4]): 74.3 mg/kg | Protected/tested (Mus musculus [28]): 1

O=C(CNC(=O)OCc1ccccc1)NCCc1ccccc1
Log Ko [1]: 3.88 | ED50 (Mus musculus [4]): 16.6 mg/kg | ED50 (Mus musculus [5]): 8.1 mg/kg

NC(=O)CNC(=O)OCc1ccccc1
Log Ko [1]: 1.52 | ED50 (Mus musculus [4]): 8.3 mg/kg | ED50 (Mus musculus [5]): 15.2 mg/kg

CNC(=O)CNC(=O)OCc1ccccc1
Log Ko [1]: 2.03 | ED50 (Mus musculus [4]): 7.8 mg/kg | ED50 (Mus musculus [5]): 13.6 mg/kg

O=C(O)CNC(=O)CCc1ccccc1 [HYDROCINNAMOYLGLYCINE]
Average latency (Mus musculus [29]): 96% | Protected/tested (Mus musculus [30]): 3 | Average latency (Mus musculus [31]): 99% | Protected/tested (Mus musculus [32]): 6 | Tonic seizures (Mus musculus [33]): 100% | Tonic seizures (Mus musculus [34]): 80%

CCCCCNCC(N)=O [MILACEMIDE]
ED50 (Mus musculus [4]): 30.2 mg/kg | Protected/tested (Mus musculus [35]): 2

O=C1NC(=O)C(c2ccccc2)(c2ccccc2)N1 [PHENYTOIN]
ED50 (Mus musculus [36]): 3 mg/kg | ED50 (Mus musculus [5]): 3.5 mg/kg

CCCC(CCC)C(=O)O [VALPROIC ACID]
ED50 (Mus musculus [37]): 44.5 mg/kg | ED50 (Mus musculus [15]): 80.6 mg/kg

CCCC(CCC)C(N)=O [VALPROMIDE]
ED50 (Mus musculus [37]): 14.9 mg/kg | ED50 (Mus musculus [15]): 11.4 mg/kg
